The record followed here is PMC4530033 (Journal of immunology (Baltimore, Md. : 1950), 2015).

The target in one data set is DNMT1 (Homo sapiens, UniProt P26358). In words: DNMT enzymatic activity in vitro. Format: biochemical. Particulars: recombinant DNMT1; 10-dose, 3-fold serial dilutions starting at 10 μM. The essentials: (§1)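 Recombinant human enzyme with ³H-S-adenosylmethionine as substrate. Test compound was run at 10 doses, 3-fold serial dilution from 10 μM. […] Activity was plotted against concentration and IC50 fitted by curve regression. Three independent assays used three compound lots.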

A further data set has as its target DNMT3a (Homo sapiens, UniProt Q9Y6K1). The data set can be described thus: DNMT enzymatic activity in vitro. Format: biochemical. To be noted: recombinant DNMT3a; 10-dose, 3-fold serial dilutions starting at 10 μM. The essentials:
as §1

Another data set deals with DNMT3b (Homo sapiens, UniProt Q9UBC3). In words: DNMT enzymatic activity in vitro. Format: biochemical. To be noted: recombinant DNMT3b; 10-dose, 3-fold serial dilutions starting at 10 μM. The essentials: as §1
Data set [1] concerns LS411N and SW620 cells. In words: Global H3K9 methylation by Western blot of histone acidic extracts. Format: cell-based, human. To be noted: 2 days. In a few lines: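 Cells were exposed to test compound at several concentrations for 2 days. Lysis buffer was 20 mM Tris-HCl pH 8, 150 mM NaCl, 5 mM EDTA, 0.5% NP-40 with protease inhibitors, for 30 min. After centrifugation the pellet went into 0.1M HCl on ice for 30 min. The acid extract was neutralised with Tris-HCl pH 9.0, blotted for H3K9me2/H3K9me3, and reprobed for total H3 as normaliser.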

The subject of data set [2] is LS411N and SW620 cells. In words: BNIP3 promoter DNA methylation by methylation specific-PCR. Format: cell-based, human. Particulars: 3 days. The essentials: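 Cells were exposed to test compound at several concentrations for 3 days. Methylation status of the BNIP3 promoter CpG island was then assessed by methylation-specific PCR, with separate primers for the unmethylated and methylated forms.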

For data set [3], the system named is LS411N-5FU-R and SW620-5FU-R cells. The data set can be described thus: Fas expression. Format: cell-based, human. Particulars: 20 nM, 2 days. In a few lines: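 Cells were cultured with or without 20 nM test compound for 2 days. Surface Fas was measured by flow cytometry with a Fas-specific mAb against an IgG isotype control, quantified as MFI (mean, SD). Fas mRNA in SW620-5FU-R was measured by real-time RT-PCR.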

The next data set relates to SW620 and SW480 cells. The data set can be described thus: ChIP analysis of the FAS promoter region. Format: cell-based, human. Particulars: 2 days. In a few lines: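 Cells (SW620 given 50 nM test compound for H3K9me3 and RNA Pol II; SW480 and SW620 for H3K9ac) treated 2 days. ChIP followed the kit manufacturer's protocol with anti-H3K9me3, anti-H3K9ac or anti-RNA Pol II, and IgG as the negative control. The FAS promoter ChIP 1 region was read by semi-quantitative PCR and by real-time PCR, against 2 ng genomic DNA set at 1.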

Data set [4] relates to LS411N-5FU-R and SW620-5FU-R cells. The data set can be described thus: Sensitization to FasL-induced apoptosis. To be noted: sublethal doses plus FasL, 24h. Format: cell-based, human.
In data set [5] the test system is SW620-5FU-R and LS411N-5FU-R cells. The data set can be described thus: Cell surface DR4 and DR5 expression by flow cytometry. Format: cell-based, human. Particulars: 2 days. In a few lines:
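Cells were plated at 1×10^5 per well and exposed to 0, 20 or 50 nM test compound. They were then stained with anti-DR4 (TRAIL-R1) or anti-DR5 (TRAIL-R2) antibodies and analysed by flow cytometry.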

Data set [6] relates to LS411N-5FU-R and SW620-5FU-R cells. The data set can be described thus: Sensitization to Drozitumab-induced apoptosis. Format: cell-based, human. To be noted: verticillin A 20 nM, Drozitumab 500 ng/ml, 24h. In a few lines:
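Cells were given test compound (20 nM), drozitumab (500 ng/ml) or both for 24 h. Floating and adherent cells were pooled and stained with Annexin V and PI, then read by flow cytometry. % apoptotic death = % Annexin V⁺PI⁺ of treated minus untreated control (mean, SD).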

Data set [7] is described as follows: Mouse serum liver enzyme profiles. Format: in vivo. Particulars: at the efficacious dose (1 mg/kg i.v.); preliminary assays.
Data set [8] relates to metastatic human CRC cells. In words: Cell growth / viability. Format: cell-based.

DNMT1, sequence (P26358 whole entry, species assumed): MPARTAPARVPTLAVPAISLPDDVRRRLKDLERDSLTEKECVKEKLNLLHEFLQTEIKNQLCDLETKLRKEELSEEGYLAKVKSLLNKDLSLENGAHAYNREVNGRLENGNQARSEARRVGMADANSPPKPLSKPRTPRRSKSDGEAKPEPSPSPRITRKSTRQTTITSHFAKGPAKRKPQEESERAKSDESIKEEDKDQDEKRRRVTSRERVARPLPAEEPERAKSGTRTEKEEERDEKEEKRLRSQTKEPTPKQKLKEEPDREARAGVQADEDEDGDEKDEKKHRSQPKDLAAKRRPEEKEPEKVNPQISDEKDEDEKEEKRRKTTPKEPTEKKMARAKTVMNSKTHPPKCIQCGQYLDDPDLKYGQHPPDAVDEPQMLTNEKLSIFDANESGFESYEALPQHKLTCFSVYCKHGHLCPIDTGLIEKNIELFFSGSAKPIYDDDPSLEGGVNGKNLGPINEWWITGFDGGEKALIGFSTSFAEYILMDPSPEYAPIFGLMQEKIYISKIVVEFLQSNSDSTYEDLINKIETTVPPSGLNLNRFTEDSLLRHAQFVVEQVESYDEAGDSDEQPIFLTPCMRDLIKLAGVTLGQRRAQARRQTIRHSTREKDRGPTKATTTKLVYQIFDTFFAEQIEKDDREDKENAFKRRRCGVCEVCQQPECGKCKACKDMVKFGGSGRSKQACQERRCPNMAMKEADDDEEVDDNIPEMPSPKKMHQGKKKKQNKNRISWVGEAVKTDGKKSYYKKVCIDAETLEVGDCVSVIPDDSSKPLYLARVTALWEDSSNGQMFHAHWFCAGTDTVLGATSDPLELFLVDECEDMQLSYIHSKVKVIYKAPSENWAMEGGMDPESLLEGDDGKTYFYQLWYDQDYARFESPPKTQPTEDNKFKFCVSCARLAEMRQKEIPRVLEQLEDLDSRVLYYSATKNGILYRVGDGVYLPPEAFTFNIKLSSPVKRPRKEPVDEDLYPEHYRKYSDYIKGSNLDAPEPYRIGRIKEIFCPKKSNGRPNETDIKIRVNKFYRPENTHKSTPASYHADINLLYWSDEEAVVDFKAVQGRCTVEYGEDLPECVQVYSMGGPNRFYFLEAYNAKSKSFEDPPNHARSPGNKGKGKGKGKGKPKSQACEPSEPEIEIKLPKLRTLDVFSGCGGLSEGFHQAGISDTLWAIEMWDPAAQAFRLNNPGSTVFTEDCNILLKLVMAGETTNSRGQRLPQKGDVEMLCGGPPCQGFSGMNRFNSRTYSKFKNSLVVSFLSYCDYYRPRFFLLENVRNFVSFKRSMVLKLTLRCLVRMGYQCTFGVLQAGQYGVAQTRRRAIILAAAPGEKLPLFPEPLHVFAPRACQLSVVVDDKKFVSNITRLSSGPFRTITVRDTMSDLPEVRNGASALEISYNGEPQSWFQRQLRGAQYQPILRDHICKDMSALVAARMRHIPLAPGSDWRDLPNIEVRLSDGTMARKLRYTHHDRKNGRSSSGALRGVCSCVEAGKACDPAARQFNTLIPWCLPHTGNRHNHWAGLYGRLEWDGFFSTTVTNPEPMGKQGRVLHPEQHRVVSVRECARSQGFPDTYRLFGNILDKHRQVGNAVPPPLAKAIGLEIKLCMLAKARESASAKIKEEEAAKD
DNMT3a, sequence (Q9Y6K1 whole entry, looked up, species assumed): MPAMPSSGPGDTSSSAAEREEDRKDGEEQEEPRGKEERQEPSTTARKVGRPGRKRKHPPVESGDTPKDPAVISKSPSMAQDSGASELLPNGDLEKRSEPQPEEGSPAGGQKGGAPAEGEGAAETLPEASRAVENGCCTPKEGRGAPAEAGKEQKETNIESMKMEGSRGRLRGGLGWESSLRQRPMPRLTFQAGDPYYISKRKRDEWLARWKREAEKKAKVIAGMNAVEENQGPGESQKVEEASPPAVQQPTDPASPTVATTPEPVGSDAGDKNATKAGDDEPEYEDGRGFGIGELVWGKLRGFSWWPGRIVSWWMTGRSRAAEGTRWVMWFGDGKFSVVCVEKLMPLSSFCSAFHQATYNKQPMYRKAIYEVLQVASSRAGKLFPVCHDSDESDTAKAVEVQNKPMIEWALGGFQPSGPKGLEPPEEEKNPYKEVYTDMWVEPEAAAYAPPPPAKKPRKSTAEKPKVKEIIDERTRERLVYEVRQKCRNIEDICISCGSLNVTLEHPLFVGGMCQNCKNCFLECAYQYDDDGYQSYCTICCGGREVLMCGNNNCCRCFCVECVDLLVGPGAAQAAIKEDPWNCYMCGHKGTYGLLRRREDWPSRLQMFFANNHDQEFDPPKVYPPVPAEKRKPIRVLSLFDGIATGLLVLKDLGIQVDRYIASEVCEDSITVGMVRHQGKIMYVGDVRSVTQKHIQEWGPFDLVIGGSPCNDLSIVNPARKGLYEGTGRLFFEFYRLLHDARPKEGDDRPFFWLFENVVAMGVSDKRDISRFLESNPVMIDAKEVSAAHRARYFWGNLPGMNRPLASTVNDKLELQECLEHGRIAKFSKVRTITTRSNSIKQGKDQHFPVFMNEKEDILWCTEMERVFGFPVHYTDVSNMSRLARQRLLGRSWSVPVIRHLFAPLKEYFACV

Turning to `CN1C(=O)[C@]23SS[C@@]1(C)C(=O)N2[C@H]1Nc2ccccc2[C@@]1([C@@]12c4ccccc4N[C@@H]1N1C(=O)[C@@]4(C)SS[C@]1(C(=O)N4C)[C@H]2O)[C@@H]3O` [Verticillin A, verticillin A], the “effect on DNMT1 enzymatic activity” value on DNMT1 is reported as “no inhibitory effect”. Besides, the “effect on DNMT3a enzymatic activity” value at DNMT3a is given as “no inhibitory effect”. The “effect on DNMT3b enzymatic activity” value on DNMT3b is on record as “no inhibitory effect”. The “H3K9me2 and H3K9me3 levels” value in the data set on LS411N and SW620 cells [1] is recorded as “diminished”. For the same compound, in the data set on LS411N and SW620 cells [2], the “DNA demethylation of the BNIP3 promoter region” value is listed as “did not result in DNA demethylation”. Further, the “cell surface Fas receptor level” value in data set [3] (LS411N-5FU-R and SW620-5FU-R cells, flow cytometry) is listed as “significantly increased”. In addition, in [3] (SW620-5FU-R cells, real time RT-PCR), the “Fas mRNA level” value was “significantly increased”. For the same compound, in the data set on SW620 and SW480 cells (SW480 cells), the “H3K9ac level in the FAS promoter region” value is “dramatically increased”. In the data set with SW620 and SW480 cells (SW620 cells, 50 nM), the “H3K9me3 level in the FAS promoter region” value is “decreased” and the “RNA Pol II level in the FAS promoter region” value is given as “did not identify an increase”. In addition, the “H3K9ac level in the FAS promoter region” value with SW620 and SW480 cells (SW620 cells, increase) is recorded as “at a low degree”. Besides, the “sensitization of tumor cells to FasL-induced apoptosis” value (“sensitization of tumor cells” for short) in [4] is “significantly greater efficacy than either decitabine or vorinostat”. Also, in data set [5], the DR4 expression result was “did not alter” and the DR5 expression level entry is on record as “increased”. The “cell sensitivity to Drozitumab” value in [6] is “significantly increased”. Also, the liver toxicity result in data set [7] is “minimal liver toxicity”. For the same compound, the “sensitivity of 5-FU-resistant human CRC cells to verticillin A” value in [8] (5-FU-resistant cells versus parent cell lines (Fig. S2B)) is listed as “as sensitive to verticillin A as the parent cell lines”. Moreover, in [8] (relatively high dose), the “dose effective in suppression of metastatic human CRC cell growth” value is 100 nM.

Take `Nc1ncn([C@H]2C[C@H](O)[C@@H](CO)O2)c(=O)n1` [decitabine]: the “sensitization of tumor cells” value in [4] is “to a small degree”.

In the case of `O=C(CCCCCCC(=O)Nc1ccccc1)NO` [vorinostat], the “sensitization of tumor cells” value in data set [4] was “to a small degree”.
